The target in experiment [1] is YFP-labeled PTHR (UniProt Q03431). Nature of the experiment: FRET or BRET.
Experiment [2] addresses PTHR variant that lacks the N domain and is tagged extracellularly with GFP. Nature of the experiment: FRET or BRET. In general terms: In BRET a luciferase serves as donor, and the signal depends on an acceptor being close.
Experiment [3] has as its system Gαs-GFP. Nature of the experiment: Live cell confocal co-localization of ligand with Gαs-GFP. To be noted: TMR-labeled ligand, after washout. The class given is cell-based.
The test system of experiment [4] is Rab7-GFP. Description: Co-localization of ligand with Rab7-GFP late endosomes. It is filed as cell-based. Conditions: even after 30 min of incubation.
For experiment [5], the system named is Rab5-GFP. Nature of the experiment: Co-localization of ligand with Rab5-GFP early endosomes. It is filed as cell-based. To be noted: Rab5-GFP-transfected cells. A digest of the protocol:
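Live HEK293 cells transfected with Rab5-GFP were imaged at room temperature 48 h post-transfection by spinning-disc confocal microscopy. Cells were washed with HEPES buffer containing 0.1% BSA. TMR-labelled ligand was added and removed by perfusion. Z-stacks were taken at 0.3-μm steps. Co-localization was scored by Pearson's correlation coefficient.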

Experiment [6] addresses T1, PTHR (GFP-N-PTHR) (Homo sapiens, UniProt Q03431).
T1 sequence (Q03431 27-593): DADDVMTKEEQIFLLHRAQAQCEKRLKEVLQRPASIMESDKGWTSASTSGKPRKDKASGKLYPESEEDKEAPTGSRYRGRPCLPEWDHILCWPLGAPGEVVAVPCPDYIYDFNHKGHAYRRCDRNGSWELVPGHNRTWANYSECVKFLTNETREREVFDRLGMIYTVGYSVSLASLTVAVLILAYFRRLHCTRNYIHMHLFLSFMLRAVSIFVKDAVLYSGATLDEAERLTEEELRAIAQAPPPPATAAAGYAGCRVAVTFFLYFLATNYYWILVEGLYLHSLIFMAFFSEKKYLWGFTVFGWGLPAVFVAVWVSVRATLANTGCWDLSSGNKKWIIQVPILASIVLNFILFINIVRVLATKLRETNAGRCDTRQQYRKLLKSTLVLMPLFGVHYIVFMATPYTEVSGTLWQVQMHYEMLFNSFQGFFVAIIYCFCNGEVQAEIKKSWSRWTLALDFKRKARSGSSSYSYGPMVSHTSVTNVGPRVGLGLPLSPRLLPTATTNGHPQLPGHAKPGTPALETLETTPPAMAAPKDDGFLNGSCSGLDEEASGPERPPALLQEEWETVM
It is filed as binding. To be noted: for ligand dissociation after washout: GFP fluorescence recovery after rapid removal of ligand; for decrease in GFP emission: saturating concentration (15 μM), hormone binding to receptor.

Experiment [7] deals with early endosomal antigen 1 (EEA-1). Description: Co-localization of ligand with GFP-tagged EEA-1. It is filed as cell-based. To be noted: data not shown.
The subject of experiment [8] is GFP-N-PTHR. Description: Live cell confocal co-localization of ligand with GFP-N-PTHR. It is filed as cell-based. To be noted: TMR-labeled ligand, after washout.
For experiment [9], the system named is adenylyl cyclases. Nature of the experiment: Co-localization of ligand with BODIPY-Fsk labeled adenylyl cyclases. It is filed as cell-based. Conditions: cells transiently transfected with PTHR. In a few lines:
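HEK293 cells transiently transfected with PTHR. Cellular adenylyl cyclases labeled with BODIPY-labeled forskolin, which labels all cells. A TMR-labeled test peptide ligand marks only the PTHR-expressing cells. After ligand binding, the distribution of the BODIPY-Fsk signal is compared with the ligand signal (internalized punctae vs diffuse) by live-cell fluorescence imaging.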

Experiment [10] addresses T2, PTHR co-expressed with DN-Gs (Homo sapiens, UniProt Q03431).
T2 sequence (Q03431 27-593): T1 sequence (Q03431 27-593)
Nature of the experiment: Ligand dissociation by FRET with co-expressed dominant-negative Gαs. The class given is binding. Conditions: co-expression of DN-Gs.

In experiment [11] the test system is cAMP via PTHR in HEK293 cells. Description: cAMP accumulation/degradation by FRET sensor Epac-CFP/YFP. To be noted: PTHrP1–36 100 nM, PTH1–34 text 1−10 nM. The class given is cell-based. On the technique in general: cAMP levels reflect the balance of adenylyl cyclase and phosphodiesterase activity.
The target in experiment [12] is T3, PTHR (PTHR-CFP/YFP) (Homo sapiens, UniProt Q03431).
T3 sequence (Q03431 27-462 limits assumed): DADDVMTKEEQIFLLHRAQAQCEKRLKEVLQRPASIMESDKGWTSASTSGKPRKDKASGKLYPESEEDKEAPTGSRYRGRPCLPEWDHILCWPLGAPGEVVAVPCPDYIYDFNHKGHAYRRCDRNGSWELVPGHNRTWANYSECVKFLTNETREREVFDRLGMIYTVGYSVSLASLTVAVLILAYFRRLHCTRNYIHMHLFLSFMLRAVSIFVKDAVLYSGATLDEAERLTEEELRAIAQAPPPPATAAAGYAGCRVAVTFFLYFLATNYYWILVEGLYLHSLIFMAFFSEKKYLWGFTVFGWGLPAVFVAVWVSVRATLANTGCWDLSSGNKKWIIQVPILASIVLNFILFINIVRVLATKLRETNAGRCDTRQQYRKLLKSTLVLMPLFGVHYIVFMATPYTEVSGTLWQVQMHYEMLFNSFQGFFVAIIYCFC
Description: PTHR activation/deactivation by intramolecular FRET. It is filed as cell-based. Conditions: PTHR-CFP/YFP FRET after washout.

Experiment [13] concerns the target PTHR N-terminally tagged with green fluorescent protein (UniProt Q03431). Nature of the experiment: FRET or BRET.
In experiment [14] the test system is PTHR. Conditions: membranes, ref [6]; cited from earlier work.

Data on 8 substances can be found in publication PMC3032084 (Nature chemical biology, 2009).

“Also recorded” adds a separate entry of the source.

In experiment [1], “Gs-CFP (Gαs/Gβ1/Gγ2-CFP) (from UniProt P63092 1-394; P62873 1-340; P59768 1-71) (complex; other documents disagree on this pair)” yielded a tau, PTHR-Gs dissociation (turn off) after washout of PTHrP(1-36) of 48.1 s; a tau, PTHR-Gs interaction (switch on) with PTH(1-34) of 0.96 s; a tau, PTHR-Gs interaction (switch on) with PTHrP(1-36) of 1.58 s.
In the case of “M-PTH(1-14) labelled with tetramethylrhodamine (peptide)”, in [2], the tau, dissociation (single step) worked out at 15.8 s.
“PTH1–34-TMR: PTH ligand tagged at Lys13 with tetramethylrhodamine”: the “co-localization with Gαs-GFP” value in [3] is “strong co-localization with both GFP-N-PTHR and Gas-GFP; also recorded: persisted over a period of 30 min in endosomes but not at the cell surface”. Moreover, the “co-localization with Rab7-GFP” value in experiment [4] was “No co-localization”. The “co-localization with Rab5-labeled endosomes” value in [5] is “all of the internalized PTH1–34-TMR co-localized with Rab5-labeled endosomes”. Moreover, in experiment [6], the “ligand dissociation after washout” value is given as “most of the ligand remaining bound to the receptor after washout” and the “decrease in GFP emission” value is listed as ~ 20%. In addition, the “co-localization with EEA-1-GFP” value in [7] is “also co-localized with the early endosomal antigen 1 (EEA-1)”. In addition, the “co-localization with GFP-N-PTHR” value in experiment [8] was “strong co-localization with both GFP-N-PTHR and Gas-GFP; also recorded: little or no TMR fluorescence from PTH1–34-TMR was detected at the cell surface; also recorded: remained closely associated during receptor internalization”. Also, the “BODIPY-Fsk (adenylyl cyclase) distribution/co-localization with ligand” value in experiment [9] is “strongly co-localized with the ligand as internalized punctae”. Besides, the “effect of DN-Gs on ligand release” value in experiment [10] was “no effect”.
With PTH1–84: PTH is represented by PTH1–84, in experiment [11], the “Epac-FRET (cAMP) signal after ligand washout” value is given as “remained fully stable after washout”. Besides, the “persistence of active receptor state after ligand removal” value in experiment [12] is “stable active state that persisted well after removal of ligand”.
For the substance “PTH(1-34) tagged at Lys13 with tetramethylrhodamine (peptide)”, in experiment [13], the koff, fast step (intercept) turned out to be 0.46 s⁻¹; the tau fast, dissociation (turn off) amounted to 1.5 s; the tau slow, association (switch on) was 1.15 s.
PTHrP1–36-TMR: TMR-labeled PTHrP1–36: the “co-localization with Gαs-GFP” value in experiment [3] is recorded as “did not co-localize with either GFP-N-PTHR or Gαs-GFP; also recorded: only ligand-containing vesicles are observed”. Moreover, in experiment [6], the “ligand dissociation after washout” value is listed as “complete dissociation of the ligand from the receptor” and the “decrease in GFP emission” value is on record as ~ 20%. The “co-localization with GFP-N-PTHR” value in experiment [8] is “did not co-localize with either GFP-N-PTHR or Gαs-GFP; also recorded: alone is detected as small puntae at internalized sites”. In addition, the “BODIPY-Fsk (adenylyl cyclase) distribution/co-localization with ligand” value in experiment [9] is given as “the labeled forskolin remained diffuse”.
As to ^125I-PTH1–34: radioligand of PTH1–34, the “stability of radioligand binding with GTPγS” value in experiment [14] is listed as “remains mostly stable in the presence of GTPγS”.
As to “^125I-PTHrP1–36: radioligand of PTHrP1–36”, in experiment [14], the “stability of radioligand binding with GTPγS” value is listed as “mostly destabilized by GTPγS”.
